Screening results from PubChem.
Sampled rows, rich in hits. Any-hit rate of the full collection: about 2.3%.
TRPC6 activator: activators of mouse TRPC6 channel; Q61143; HEK293-TRPC6 membrane potential dye fluorescence; active compounds read high; B-score at 10 µM; AID 2550; hit rate 0.13% among 310,000;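 active = B-score of the integrated fluorescence ratio above library mean plus 3 SD, and starting fluorescence ratio within library mean plus 5 SD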;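 note: higher score means more depolarization so channel activation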
TRPC6 inh: inhibitors of mouse TRPC6 channel | Q61143 | HEK293-TRPC6, membrane potential dye, ACh-evoked depolarization; active compounds read low | B-score at 10 µM | hit rate 1.1% among 310,000 | AID 2553;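 active = B-score under library mean minus 3 SD, initial fluorescence not abnormally high, positive integrated signal ratio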;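 note: B-score derived from integrated fluorescence ratio over the kinetic read; more negative B-score means stronger inhibition of depolarization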
TRPC4 potent: allosterically enhances the mouse TRPC4 cation channel. hit rate 0.42% among 310,000. Q9QUQ5. HEK293 TRPC4beta/mu-opioid, DAMGO EC20, Fluo-4 Ca2+ flux; active compounds read high. B-score at 10 µM;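 active = B-score of calcium response area above 5 SD of library B-scores, with initial fluorescence ratio within 5 SD of library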;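 note: B-score of integrated fluorescence ratio over time as area under calcium response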
Target sequence (Q9QUQ5 whole entry, looked up): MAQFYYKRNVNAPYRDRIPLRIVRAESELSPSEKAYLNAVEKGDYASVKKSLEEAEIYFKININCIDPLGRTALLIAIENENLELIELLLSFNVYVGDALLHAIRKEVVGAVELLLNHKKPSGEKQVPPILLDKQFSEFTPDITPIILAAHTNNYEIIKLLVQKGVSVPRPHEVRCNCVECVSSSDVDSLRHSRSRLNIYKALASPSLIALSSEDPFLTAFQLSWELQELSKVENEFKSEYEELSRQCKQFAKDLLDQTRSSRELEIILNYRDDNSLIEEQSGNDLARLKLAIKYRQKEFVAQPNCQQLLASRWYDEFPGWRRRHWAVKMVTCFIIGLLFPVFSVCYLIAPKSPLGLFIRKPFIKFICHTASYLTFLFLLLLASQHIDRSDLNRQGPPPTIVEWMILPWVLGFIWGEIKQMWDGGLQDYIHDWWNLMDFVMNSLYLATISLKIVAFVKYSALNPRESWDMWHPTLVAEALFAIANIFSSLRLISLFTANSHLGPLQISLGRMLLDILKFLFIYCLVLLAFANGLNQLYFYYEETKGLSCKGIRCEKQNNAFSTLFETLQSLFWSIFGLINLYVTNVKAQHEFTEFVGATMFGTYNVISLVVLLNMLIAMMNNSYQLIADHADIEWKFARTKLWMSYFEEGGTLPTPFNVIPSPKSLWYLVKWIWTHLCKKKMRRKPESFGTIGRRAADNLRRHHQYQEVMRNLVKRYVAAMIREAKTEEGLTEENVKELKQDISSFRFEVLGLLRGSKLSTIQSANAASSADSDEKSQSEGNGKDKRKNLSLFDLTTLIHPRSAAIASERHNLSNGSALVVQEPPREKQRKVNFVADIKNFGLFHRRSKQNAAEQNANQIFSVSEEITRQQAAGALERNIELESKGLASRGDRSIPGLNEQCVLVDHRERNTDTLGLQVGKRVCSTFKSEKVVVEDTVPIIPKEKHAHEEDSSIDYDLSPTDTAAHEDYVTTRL
TRPC4 act: activators of mouse TRPC4 channel. Q9QUQ5. HEK293 TRPC4beta/mu-opioid, Fluo4 calcium fluorescence; active compounds read high. B-score at 10 µM. hit rate 0.49% among 310,000;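 active = B-score above 5 SD of library B-scores, and initial fluorescence ratio not above library mean plus 5 SD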;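 note: positive B-score marks a calcium rise read as TRPC4 activation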
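Material: TRPC4beta and mu-opioid receptor HEK293 stable cells | Incubation: 45 min room-temperature Fluo4 loading, 110 s read | Detection: Kinetic Fluo4 calcium fluorescence | Measure: Integrated baseline-normalised fluorescence ratio, converted to per-well B score | Benchmarks: Low control buffer alone, high control maximal DAMGO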
TRPC4 block: inhibitors of mouse TRPC4 channel; HEK293 TRPC4beta/mu-opioid, DAMGO-evoked Fluo4 calcium flux; active compounds read low; B-score at 10 µM; hit rate 0.39% among 300,000;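 active = B-score over 3 SD under the library average, no early fluorescence shift, positive overall ratio signal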
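Test system – stable TRPC4beta/mu-opioid receptor HEK293 cells · Probe or stimulus – DAMGO, a submaximal dose followed by a maximal one · Dosing – one concentration per compound · Signal – Fluo4 calcium fluorescence by kinetic imaging, 5 s 1 Hz baseline · Evaluation – per-well B score of integrated baseline-normalized Fluo4 ratio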
* marks the source's active call; other numbers are inactive results; i = inactive.

SMILES	TRPC6 activator	TRPC6 inh	TRPC4 potent	TRPC4 act	TRPC4 block
O=S(=O)(Nc1cc2nc3ccccc3nc2n1Cc1ccccc1)c1ccc(Cl)cc1	26*	i	i	i	i
CCOc1ccc(-n2c(SCC(N)=O)nc3sc4c(c3c2=O)CCN(C)C4)cc1	i	i	i	i	i
Cc1ccc2nc3n(c(=O)c2c1)CCCCC3	i	i	i	i	i
COc1ccccc1CC(=O)NC1CCCCCC1	i	i	i	i	i
CC(Oc1cc(Cl)ccc1Cl)C(=O)N/N=C\c1ccnn1C (stereo not drawn)	i	i	i	i	i
CCC(C)(C)NC(=O)C(c1sccc1C)N(Cc1ccco1)C(=O)c1csnn1 (stereo not drawn)	i	-5.8*	i	i	i
CN(C)C(CNC(=S)Nc1ccc(Cl)cc1)c1cccnc1 (stereo not drawn)	i	i	i	86*	i
CCOC(=O)COc1c(OC)cc(Cl)cc1C1NC(=O)NC(C)=C1C(C)=O (stereo not drawn)	i	i	i	i	i
CCOC(=O)C1=C(Cc2ccc(C)cc2)C(=O)c2ccccc2C1=O	13*	i	i	i	i
Cc1ccsc1C(=O)NC1CCCN(Cc2ccc(Cl)cc2)C1 (stereo not drawn)	i	i	i	75*	i
CC1CCN(C(=O)COc2ccc3ccccc3c2Br)CC1	i	i	i	i	i
O=C(Nc1ccc(F)cc1)C(NC1CCCCC1)c1ccccc1 (stereo not drawn)	i	i	i	i	i
CCCc1c(O)nc(SCCN(CC)CC)[nH]c1=O	i	i	i	112*	i
O=C(Nc1c2c(nn1-c1ccc(F)cc1)CS(=O)C2)c1ccc2c(c1)OCO2 (stereo not drawn)	i	i	i	i	i
CCNS(=O)(=O)c1ccc(Br)c(OC)c1	i	i	i	i	-6*
COc1ccccc1CNCC(c1ccccc1)c1ccccc1	i	i	i	i	-6*
CC(C)(CO)NCc1ccc(Br)cc1	i	i	i	i	i
CC1=NN(c2ccccc2)C(=O)/C1=C/c1ccc(Cl)cc1	i	i	10*	i	i
Cc1cccc(CC(Cc2nc3ccccc3[nH]2)c2nc3ccccc3[nH]2)c1 (stereo not drawn)	i	i	i	i	i
S=C(NCCCn1ccnc1)NC1CCCCC1	i	i	i	i	i
CN1C2C=C(N(CCc3ccccc3)C(=O)c3ccc(Cl)cc3)CC1CC2 (stereo not drawn)	i	i	i	99*	i
COc1ccc(NC(=O)C(=O)NCCC2CCCCN2S(=O)(=O)c2ccccc2)cc1 (stereo not drawn)	i	i	i	i	i
CCOc1ccc2[nH]c(C)c(CN3CCOCC3)c(=O)c2c1	i	i	i	i	i
O=C(N/N=C/c1sc2ccccc2c1O)c1ccccc1	i	i	i	i	i
CC(C)c1ccc(S(=O)(=O)N2CCN(C(=O)C3CCCCC3)CC2)cc1	i	i	i	i	i
SMILES	TRPC6 activator	TRPC6 inh	TRPC4 potent	TRPC4 act	TRPC4 block
O=C(CCc1ccc(Oc2cc([N+](=O)[O-])cc([N+](=O)[O-])c2)cc1)N1CCCCCC1	i	i	i	75*	-6*
O=c1oc2ccccc2c(O)c1/C=N/c1ncccn1	i	i	i	i	i
CCOc1c(Cl)cc(CNCC(C)C)cc1OC	i	i	i	i	i
CC(=O)N1CCN(C(=O)c2cc(S(=O)(=O)N(C)c3ccc(F)cc3)ccc2Cl)CC1	i	i	i	i	i
Brc1ccccc1OCCNCc1ccccc1	i	i	i	i	i
CCCOc1ccc(Br)cc1/C=N/O	i	i	i	i	-6*
Cc1cc(S(=O)(=O)N2CCN=C2c2ccccc2)c(Cl)cc1Cl	i	i	i	i	i
Cc1cc(NC(=O)c2cc(-c3cccs3)nc3ccccc23)no1	i	i	i	i	-6*
COC(=O)c1sc(NC(=O)c2cc(-c3ccccc3)nc3ccccc23)c(C#N)c1C	i	i	13*	i	i
